Assay results: ChEMBL document CHEMBL4311987, “Discovery of novel allosteric site and covalent inhibitors of FBPase with potent hypoglycemic effects” (Eur J Med Chem, 2019)

Assay: Acute toxicity in C57BL/6 mouse assessed as weight loss at 600 mg/kg, po observed for 14 days
Assay type: organism-based
Conditions: in vivo, 336 h
Summary of the method: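 Sixteen male C57BL/6 mice, 8 weeks old, were randomised into two groups. Each group got a single oral dose on day 1, either vehicle or 600 mg/kg. Animals were watched for 14 days for mortality, body-weight loss and allergic reactions, against controls.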

SMILES: CCOC(=O)C(C)(C)Oc1ccc(F)c(/C=C/[N+](=O)[O-])c1
- Activity: Non-Toxic
